In ChEMBL document CHEMBL3600321, “Synthesis and antifungal evaluation of head-to-head and head-to-tail bisamidine compounds” (Bioorg Med Chem, 2015):
≈ marks a conversion by molar mass, not a printed value. Calls of active or inactive are those of the source. The calls are words filed in the database; no cut-off is given here.

Experiments:
Nakaseomyces glabratus = test: Antifungal activity against Candida glabrata ATCC 90030 WTBF-86 by microbroth dilution method; type: functional
Procedure, shortened: (§1)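 CLSI microbroth dilution in RPMI 1640 with L-glutamine. MIC values are geometric means of three independent assays.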

Candida albicans [1] = test: Fungicidal activity against Candida albicans WTBF-50 assessed as decrease in number of viable cells at 4 x MIC measured within 4 to 24 hrs; type: functional, organism-based
Procedure, shortened: (§2)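 C. albicans was grown in RPMI at 37 °C to OD600 of about 1. […] Samples taken at intervals were serially diluted and plated on Sabouraud agar, and cfu/ml was counted.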

Cryptococcus neoformans = test: Antifungal activity against Cryptococcus neoformans Cn18 (Serotype C) WTBF-106 by microbroth dilution method; type: functional
Procedure, shortened: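 Microbroth dilution per the CLSI protocol, run in Sabouraud Dextrose Broth in place of RPMI. MIC values are geometric means of three independent assays.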

Candida albicans [2] = test: Fungicidal activity against Candida albicans WTBF-50 assessed as inhibition of DNA and RNA biosynthesis after 90 mins by [3H]-adenine incorporation assay; type: functional, organism-based
Procedure, shortened: (§3)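 C. albicans was grown in RPMI at 37 °C to OD600 of about 1, then mixed with 2-fold serial dilutions of compound and one 3H precursor at 10 μCi/ml final. Incubation ran 90 min at 37 °C, about one doubling. TCA precipitate was filter-collected and scintillation-counted. Each concentration was tested in triplicate. Incorporation relative to untreated control was fitted with a four-parameter curve to give the IC50.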

Candida parapsilosis = test: Antifungal activity against Candida parapsilosis ATCC 90018 WTBF-88 by microbroth dilution method; type: functional; settings: Lodderomyces parapsilosis; procedure, shortened: as §1
Candida albicans [3] = test: Fungicidal activity against Candida albicans WTBF-50 assessed as inhibition of protein biosynthesis after 90 mins by [3H]-leucine incorporation assay; type: functional, organism-based; procedure, shortened: as §3
Candida albicans [4] = test: Fungicidal activity against Candida albicans WTBF-50 assessed as inhibition of cell wall biosynthesis after 90 mins by [3H]-glucosamine incorporation assay; type: functional, organism-based; procedure, shortened: as §3
Candida albicans [5] = test: Fungicidal activity against Candida albicans WTBF-50 assessed as inhibition of RNA biosynthesis after 90 mins by [3H]-uridine incorporation assay; type: functional, organism-based; procedure, shortened: as §3
Candida albicans [6] = test: Fungicidal activity against Candida albicans WTBF-50 assessed as inhibition of lipid biosynthesis after 90 mins by [3H]-acetate incorporation assay; type: functional, organism-based; procedure, shortened: as §3
Candida albicans [7] = test: Fungicidal activity against Candida albicans WTBF-50 assessed as log10 reduction in CFU/ml at 4 x MIC measured within 4 hrs; type: functional; procedure, shortened: as §2
[8] = Metabolic stability in liver microsomes (unknown origin); type: ADME
HeLa = test: Cytotoxicity against human HeLa cells assessed as cell viability after 72 hrs by MTS assay; type: cell-based
Candida albicans [9] = test: Antifungal activity against Candida albicans WTBF-50 by microbroth dilution method; type: functional; procedure, shortened: as §1
Pichia kudriavzevii = test: Antifungal activity against Candida krusei WTBF-51 by microbroth dilution method; type: functional
Candida albicans [10] = test: Fungicidal activity against Candida albicans WTBF-50 assessed as decrease in number of viable cells measured within 4 to 24 hrs; type: functional, organism-based; procedure, shortened: as §2

| SMILES | MIC (Nakaseomyces glabratus) [µg/mL] | Activity (Candida albicans [1]) | MIC (Cryptococcus neoformans) [µg/mL] | IC50 (Candida albicans [2]) [µg/mL] | MIC (Candida parapsilosis) [µg/mL] | IC50 (Candida albicans [3]) [µg/mL] | IC50 (Candida albicans [4]) [µg/mL] | IC50 (Candida albicans [5]) [µg/mL] | IC50 (Candida albicans [6]) [µg/mL] | Activity (Candida albicans [7]) [log10CFU/ml] | Stability [8] | CC50 (HeLa) [µg/mL] | MIC (Candida albicans [9]) [µg/mL] | MIC (Pichia kudriavzevii) [µg/mL] | Activity (Candida albicans [10]) |
| --- | --- | --- | --- | --- | --- | --- | --- | --- | --- | --- | --- | --- | --- | --- | --- |
| C[C@@H]1[C@H](O)[C@@H](C)/C=C/C=C/C=C/C=C/C=C/C=C/C=C/[C@H](O[C@@H]2O[C@H](C)[C@@H](O)[C@H](N)[C@@H]2O)C[C@@H]2O[C@](O)(C[C@@H](O)C[C@@H](O)[C@H](O)CC[C@@H](O)C[C@@H](O)CC(=O)O[C@H]1C)C[C@H](O)[C@H]2C(=O)O [AMPHOTERICIN B] | 0.25 (≈ 0.271 µM) | Active | 32 (≈ 34.6 µM) | 0.038 (≈ 0.0411 µM) | 0.31 (≈ 0.335 µM) | 0.052 (≈ 0.0563 µM) | 0.043 (≈ 0.0465 µM) | 0.014 (≈ 0.0152 µM) | 0.036 (≈ 0.039 µM) |  |  |  |  |  |  |
| CC(=O)O.c1cc2cc(-c3ccc(-c4ccc5cc(C6=NCCCN6)oc5c4)cc3)[nH]c2cc1C1=NCCCN1 | 0.06 |  | 0.13 |  | 0.13 |  |  |  |  | >3 | Stable | 1.5 | 0.25 | 0.5 | Dose-dependent effect |
| CN(C)CCNC(=N)c1ccc2cc(-c3ccc(-c4cc5ccc(C(=N)NCCN(C)C)cc5[nH]4)cc3)[nH]c2c1.O=C(O)C(F)(F)F | 0.63 |  | 1.97 |  | 0.5 |  |  |  |  |  | Stable | 5.5 | 1 | 1 |  |
| O=C(O)C(F)(F)F.c1cc2cc(-c3ccc(-c4nc5ccc(C6=NCCCN6)cc5[nH]4)cc3)[nH]c2cc1C1=NCCCN1 | 0.13 |  | 0.5 |  | 0.16 |  |  |  |  |  | Stable | 14.1 | 0.4 | 1 |  |
| CC(=O)O.c1cc2cc(-c3ccc4nc(C5=NCCCN5)cn4c3)[nH]c2cc1C1=NCCCN1 | 0.16 |  | 6.25 |  | 1 |  |  |  |  |  | Stable | 91.9 | 1 | 1.26 |  |
| N=C(N)c1ccc(OCCCCCOc2ccc(C(=N)N)cc2)cc1 [PENTAMIDINE] | 3.13 (≈ 9.19 µM) |  | ≥ 100 | 0.19 (≈ 0.558 µM) | 12.5 (≈ 36.7 µM) | > 25 | > 25 | 12.2 (≈ 35.8 µM) | > 25 |  |  |  | 25 (≈ 73.4 µM) | 19.8 (≈ 58.2 µM) |  |
| O=C(O)C(F)(F)F.OC1CN=C(c2ccc3cc(-c4ccc(-c5cc6ccc(C7=NCC(O)CN7)cc6[nH]5)cc4)[nH]c3c2)NC1 (stereo unspecified) | 0.16 |  | 0.06 |  | 0.31 |  |  |  |  |  | Stable | > 80 | 0.5 | 12.7 |  |
| COCCNC(=N)c1ccc2cc(-c3ccc(-c4cc5ccc(C(=N)NCCOC)cc5[nH]4)cc3)[nH]c2c1.O=C(O)C(F)(F)F | 0.5 |  | 1.1 |  | 0.79 |  |  |  |  |  | Stable | 3.5 | 0.79 | 1 |  |
| O=C(O)C(F)(F)F.c1cc2cc(-c3ccc(-c4cn5cc(C6=NCCCN6)ccc5n4)cc3)[nH]c2cc1C1=NCCCN1 | 0.25 |  | 3.13 |  | 0.25 |  |  |  |  |  | Stable | 19.7 | 0.63 | 4 |  |
| c1cc2cc(CCCc3cc4ccc(C5=NCCCN5)cc4[nH]3)[nH]c2cc1C1=NCCCN1 | 12.7 (≈ 29 µM) |  | 16 (≈ 36.5 µM) |  | 32 (≈ 73 µM) |  |  |  |  |  | Stable | 80.3 (≈ 183 µM) | 22.6 (≈ 51.6 µM) | 32 (≈ 73 µM) |  |
| N=C(NCCO)c1ccc2cc(-c3ccc(-c4cc5ccc(C(=N)NCCO)cc5[nH]4)cc3)[nH]c2c1.O=C(O)C(F)(F)F | 0.13 |  | 1.97 |  | 0.25 |  |  |  |  |  | Stable | 14 | 0.25 | 1.59 |  |
| CC(=O)O.c1cc2cc(-c3ccc(-c4ccc5nc(C6=NCCCN6)cn5c4)cc3)oc2cc1C1=NCCCN1 | 1 |  | 1 |  | 0.79 |  |  |  |  |  | Stable | 20.7 | 4 | 8 |  |
